The term ED50 denotes the dose that gives a 50% effect, or the effect in half of the subjects. A low value points to an effect at a small dose.

From ChEMBL document CHEMBL1124114, “Peripherally acting enkephalin analogues. 1. Polar pentapeptides” (J Med Chem, 1988) come the findings set out here.

What all share (format): functional
In experiment [1] the test system is Mus musculus. The experiment is described as follows: In vivo inhibition of Acetic acid-induced writhing in mice (sc). The method in brief:
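Male TFW Tuck mice, five to six per group; acetic acid (0.6%) ip, 25 mL kg⁻¹; writhes counted for 5 min from 15 min after irritant. Compounds sc, 10 mL kg⁻¹. ED50 = dose giving 50% fewer writhes than vehicle, by linear regression.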
In general terms: An intraperitoneal irritant provokes the stretching counted in writhing tests.

The nature of experiment [2]: Dose ratio in the presence / absence of N-methyl-nalorphine (11.5 mg/kg) in acetic acid (AA) writhing. The procedure, abridged: (§1)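 Male TFW Tuck mice, groups of five to six; acetic acid (0.6%) ip at 25 mL kg⁻¹; writhes counted 5 min starting 15 min post-irritant. N-methylnalorphine 11.5 mg kg⁻¹ ip 20 min before sc agonist (both 10 mL kg⁻¹). ED50 by linear regression (50% writhe reduction vs vehicle); dose ratio = shift of parallel regression lines with/without antagonist.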

Experiment [3] is filed under the species Mus musculus. The experiment is described as follows: Effective dose was measured in hot plate test. The method in brief: (§2)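 Male CFLP mice (Hacking and Churchill), groups of five to six, placed on copper plate at 55 °C; endpoint paw licking/shaking or jumping, 30-s cut-off. Drugs sc, 10 mL kg⁻¹. ED50 = dose doubling response latency vs vehicle, by parallel-line probit analysis.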
Background: Thermal pain tests record how soon the animal reacts.

The test system of experiment [4] is Mus musculus. Nature of the experiment: In vivo inhibition of phenyl-1,4-benzoquinone(PBQ) -induced writhing in mice (sc). The procedure, abridged: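 Female CD1 Charles River mice, groups of five to six; PBQ 2.5 mg kg⁻¹ ip (10 mL kg⁻¹). Drug or vehicle sc 30 min before PBQ; writhes (abdominal contractions/hind-limb extensions) counted 2.5 min starting 10 min post-PBQ. ED50 = dose halving writhes vs vehicle, from linear regression.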

For another experiment, the species on record is Cavia porcellus. The experiment is described as follows: In vitro opioid activity of compound in the GPI (guinea pig ileum) by determination of inhibition of electrically induced contractions. The procedure, abridged:
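Terminal ileum segments from 300-350 g guinea pigs in 20-mL bath, 1-g tension, Krebs' bicarbonate gassed 95% O2/5% CO2. Coaxial stimulation 0.1 Hz, 0.5 ms, supramaximal voltage; isotonic recording of contractions. Dose-response curves with 15-min washout between doses; opioid nature checked by reversal with naloxone (1 μg mL⁻¹).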

A short description of experiment [5]: Dose ratio in the presence/absence of N-methyl-nalorphine (11.5 mg/kg) in acetic acid (AA) writhing. The method in brief:
as §1

The test system of experiment [6] is Mus musculus. Nature of the experiment: Effective dose was measured in hot plate test; no effect 25 mg/kg. The procedure, abridged: as §2

Numbered stars: 1 amine (or outer) side, 2 acyl side, 3 side chain; on linkers, the order of the positions; unused ones are H or OH. Square brackets hold non-standard residues; d marks the D form. Peptide text beside a SMILES is read from it. * marks the point of attachment. Phe(4-NO2) = N[C@@H](Cc1ccc([N+](=O)[O-])cc1)C(=O)O; Tyr(Nα-amidino) = N=C(N)N[C@@H](Cc1ccc(O)cc1)C(=O)*; X1 = O=C([C@@H](CSS(=O)(=O)O)N[*:1])[*:2]; X3 = O=C([C@@H](CCS(=O)(=O)O)N[*:1])[*:2]; X2 = C[S+](C)CC[C@@H](N[*:1])C(=O)[*:2]

For the compound `NC(=O)[C@@H]1CCCN1C(=O)[C@H](Cc1ccc([N+](=O)[O-])cc1)NC(=O)CNC(=O)[C@@H](CCC(=O)O)NC(=O)[C@@H](N)Cc1ccc(O)cc1`, the ED50 in the experiment on Mus musculus [1] was found to be 1.4 mg/kg; in the experiment filed under Mus musculus [3], 7.6 mg/kg; in the experiment with Mus musculus [4], 3 mg/kg. In addition, the Ratio in experiment [2] was found to be 5.5. The “IC50 for inhibition of electrically induced contractions” value (shortened to “IC50 for inhibition”) in the experiment filed under Cavia porcellus is recorded as 9 nM.
`NC(=O)[C@@H]1CCCN1C(=O)[C@H](Cc1ccc([N+](=O)[O-])cc1)NC(=O)CNC(=O)[C@@H](CCCN=C(N)N)NC(=O)[C@@H](N)Cc1ccc(O)cc1`: the ED50 in the experiment with Mus musculus [1] worked out at 5.7 mg/kg; in the experiment filed under Mus musculus [3] it was 35 mg/kg; in the experiment on Mus musculus [4], 4.9 mg/kg. Also, the Ratio in experiment [2] stood at 5.5. The “IC50 for inhibition” value in the experiment listed under Cavia porcellus was determined as 132 nM.
`NC(=O)[C@@H]1CCCN1C(=O)[C@H](Cc1ccc([N+](=O)[O-])cc1)NC(=O)CNC(=O)[C@@H](CSCCS(=O)(=O)[O-])NC(=O)[C@@H](N)Cc1ccc(O)cc1.[Na+]` displayed an ED50 in the experiment on Mus musculus [1] of 0.1 mg/kg. In addition, in experiment [2], the Ratio was 4. Besides, the “IC50 for inhibition” value in the experiment filed under Cavia porcellus stood at 3.6 nM.
In the case of `N=C(N)N[C@@H](Cc1ccc(O)cc1)C(=O)N[C@H](CCC(=O)O)C(=O)NCC(=O)N[C@@H](Cc1ccc([N+](=O)[O-])cc1)C(=O)N1CCC[C@H]1C(N)=O`, the values for the 50% effective dose (ED50) in the experiment with Mus musculus [1], in the experiment listed under Mus musculus [3] and in the experiment with Mus musculus [4] were 0.5 mg/kg, 5.3 mg/kg and 0.3 mg/kg, respectively. Moreover, the Ratio in experiment [2] is on record as 1.2. Besides, in the experiment filed under Cavia porcellus, the “IC50 for inhibition” value turned out to be 414 nM.
On to `Cl.NC(=O)[C@@H]1CCCN1C(=O)[C@H](Cc1ccc([N+](=O)[O-])cc1)NC(=O)CNC(=O)[C@@H](CS(=O)(=O)O)NC(=O)[C@@H](N)Cc1ccc(O)cc1`, for which the results for the 50% effective dose (ED50) in the experiment on Mus musculus [1] and in the experiment listed under Mus musculus [3] were 5.9 mg/kg and 19 mg/kg, respectively. Also, the “IC50 for inhibition” value in the experiment filed under Cavia porcellus is reported as 89.4 nM.
With `C[S+](C)CC[C@@H](NC(=O)[C@H](Cc1ccc(O)cc1)N=C(N)N)C(=O)NCC(=O)N[C@@H](Cc1ccc([N+](=O)[O-])cc1)C(=O)N1CCC[C@H]1C(N)=O.Cl.Cl`, the ED50 with Mus musculus [1] came to 0.5 mg/kg; in the experiment listed under Mus musculus [3], 10.9 mg/kg; with Mus musculus [4], 1.1 mg/kg. In experiment [2], the Ratio was determined as 4.2. The “IC50 for inhibition” value in the experiment listed under Cavia porcellus worked out at 525 nM.
The corresponding values for `CSCC[C@H](NC(=O)[C@@H](N)Cc1ccc(O)cc1)C(=O)NCC(=O)N[C@@H](Cc1ccc([N+](=O)[O-])cc1)C(=O)N1CCC[C@H]1C(N)=O` (H-YMG[Phe(4-NO2)]P-NH2) are 0.1 mg/kg, 1.6 mg/kg, 0.4 mg/kg, 1.2 and 1.8 nM.
In the case of `NC(=O)[C@@H]1CCCN1C(=O)[C@H](Cc1ccc([N+](=O)[O-])cc1)NC(=O)CNC(=O)[C@@H](CSS(=O)(=O)O)NC(=O)[C@@H](N)Cc1ccc(O)cc1` (H-Y[X1]G[Phe(4-NO2)]P-NH2), the 50% effective dose (ED50) in the experiment on Mus musculus [1] was found to be 0.5 mg/kg; in the experiment listed under Mus musculus [3], 9.7 mg/kg; in the experiment on Mus musculus [4] it was 0.4 mg/kg. For the same compound, in experiment [2], the Ratio was 3.9. The “IC50 for inhibition” value in the experiment listed under Cavia porcellus is 7.5 nM.
In the case of `C[S+](C)CC[C@@H](NC(=O)[C@@H](N)Cc1ccc(O)cc1)C(=O)NCC(=O)N[C@@H](Cc1ccc([N+](=O)[O-])cc1)C(=O)N1CCC[C@H]1C(N)=O.Cl.Cl` (H-Y[X2]G[Phe(4-NO2)]P-NH2), the median effective dose (ED50) with Mus musculus [1] stood at 8.1 mg/kg; in the experiment on Mus musculus [4], 3.1 mg/kg. The Ratio in experiment [5] was determined as 3.3. In the experiment filed under Cavia porcellus, the “IC50 for inhibition” value came to 61.2 nM.
Take `Cl.NC(=O)[C@@H]1CCCN1C(=O)[C@H](Cc1ccc([N+](=O)[O-])cc1)NC(=O)CNC(=O)[C@@H](CCS(=O)(=O)O)NC(=O)[C@@H](N)Cc1ccc(O)cc1` (H-Y[X3]G[Phe(4-NO2)]P-NH2): the values for the median effective dose (ED50) in the experiment with Mus musculus [1], in the experiment filed under Mus musculus [3] and with Mus musculus [4] were 3.5 mg/kg, 18.6 mg/kg and 3.1 mg/kg, respectively. Also, the Ratio in experiment [2] turned out to be 4.2. The “IC50 for inhibition” value in the experiment filed under Cavia porcellus was determined as 807 nM.
Turning to `N=C(N)NCCC[C@@H](NC(=O)[C@H](Cc1ccc(O)cc1)NC(=N)N)C(=O)NCC(=O)N[C@@H](Cc1ccc([N+](=O)[O-])cc1)C(=O)N1CCC[C@H]1C(N)=O` ({Tyr(Nα-amidino)}-[dR]G[Phe(4-NO2)]P-NH2), it took a dose of 25 mg/kg to reach the 50% effect level in the experiment with Mus musculus [6] (ED50 at 25 mg/kg). The figures for the ED50 in the experiment with Mus musculus [1] and in the experiment with Mus musculus [4] were 0.8 mg/kg and 1.3 mg/kg, respectively. For the same compound, the Ratio in experiment [2] came out at 4.6. Also, in the experiment listed under Cavia porcellus, the “IC50 for inhibition” value was found to be 420 nM.
In the case of `CN1CC[C@]23c4c5ccc(O)c4O[C@H]2[C@@H](O)C=C[C@H]3[C@H]1C5` [MORPHINE], in the experiment on Mus musculus [1], the ED50 came to 0.5 mg/kg.
